{"source": "ChEMBL document CHEMBL1142133", "about": "(2007)", "key": {"Cryptococcus neoformans [1]": {"tested_on": "Cryptococcus neoformans", "test": "Antifungal activity against flucytosine-resistant Cryptococcus neoformans 18476 at 0.125 ug/ml after 72 hrs by time-kill method", "type": "functional", "method_in_brief": "(§1)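 Time-kill assay run as in the authors' earlier method. […] Read-out was log10 CFU/ml after 72 h incubation, compared with a drug-free control.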"}, "Cryptococcus neoformans [2]": {"tested_on": "Cryptococcus neoformans", "test": "Antifungal activity against flucytosine-resistant Cryptococcus neoformans 99.1026 by checkerboard method in presence of flucytosine", "type": "functional"}, "Cryptococcus neoformans [3]": {"tested_on": "Cryptococcus neoformans", "test": "Antifungal activity against flucytosine-resistant Cryptococcus neoformans 98.0673 by checkerboard method", "type": "functional"}, "Cryptococcus neoformans [4]": {"tested_on": "Cryptococcus neoformans", "test": "Antifungal activity against flucytosine-resistant Cryptococcus neoformans 280 by Etest method in presence of flucytosine", "type": "functional"}, "Cryptococcus neoformans [5]": {"tested_on": "Cryptococcus neoformans", "test": "Antifungal activity against flucytosine-resistant Cryptococcus neoformans 99.1026 at 0.125 ug/ml after 72 hrs by time-kill method", "type": "functional", "method_in_brief": "(§2)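 Time-kill assay on flucytosine-resistant isolates. […] Viable counts were taken as log10 CFU per ml after 72 h of incubation.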"}, "Cryptococcus neoformans [6]": {"tested_on": "Cryptococcus neoformans", "test": "Antifungal activity against flucytosine-resistant Cryptococcus neoformans 533 by Etest method in presence of flucytosine", "type": "functional"}, "Cryptococcus neoformans [7]": {"tested_on": "Cryptococcus neoformans", "test": "Antifungal activity against flucytosine-resistant Cryptococcus neoformans 285 by Etest method in presence of flucytosine", "type": "functional"}, "Cryptococcus neoformans [8]": {"tested_on": "Cryptococcus neoformans", "test": "Antifungal activity against flucytosine-resistant Cryptococcus neoformans 276 at 0.125 ug/ml after 72 hrs by time-kill method", "type": "functional", "method_in_brief": "as §1"}, "Cryptococcus neoformans [9]": {"tested_on": "Cryptococcus neoformans", "test": "Antifungal activity against flucytosine-resistant Cryptococcus neoformans 98.0673 by Etest method in presence of flucytosine", "type": "functional"}, "Cryptococcus neoformans [10]": {"tested_on": "Cryptococcus neoformans", "test": "Antifungal activity against flucytosine-resistant Cryptococcus neoformans 550 by Etest method in presence of flucytosine", "type": "functional"}, "Cryptococcus neoformans [11]": {"tested_on": "Cryptococcus neoformans", "test": "Antifungal activity against flucytosine-resistant Cryptococcus neoformans 550 by checkerboard method in presence of flucytosine", "type": "functional"}, "Cryptococcus neoformans [12]": {"tested_on": "Cryptococcus neoformans", "test": "Antifungal activity against flucytosine-resistant Cryptococcus neoformans 280 by checkerboard method", "type": "functional"}, "Cryptococcus neoformans [13]": {"tested_on": "Cryptococcus neoformans", "test": "Antifungal activity against flucytosine-resistant Cryptococcus neoformans 98.0176 by Etest method in presence of flucytosine", "type": "functional"}, "Cryptococcus neoformans [14]": {"tested_on": "Cryptococcus neoformans", "test": "Antifungal activity against flucytosine-resistant Cryptococcus neoformans 98.0176 by checkerboard method in presence of flucytosine", "type": "functional"}, "Cryptococcus neoformans [15]": {"tested_on": "Cryptococcus neoformans", "test": "Antifungal activity against flucytosine-resistant Cryptococcus neoformans 98.0673 at 0.125 ug/ml after 72 hrs by time-kill method", "type": "functional", "method_in_brief": "as §1"}, "Cryptococcus neoformans [16]": {"tested_on": "Cryptococcus neoformans", "test": "Antifungal activity against flucytosine-resistant Cryptococcus neoformans 550 at 0.19 ug/ml after 72 hrs by time-kill method", "type": "functional"}, "Cryptococcus neoformans [17]": {"tested_on": "Cryptococcus neoformans", "test": "Antifungal activity against flucytosine-resistant Cryptococcus neoformans 98.1121 at 0.125 ug/ml after 72 hrs by time-kill method", "type": "functional", "method_in_brief": "as §2"}, "Cryptococcus neoformans [18]": {"tested_on": "Cryptococcus neoformans", "test": "microbe, parasite or virus in culture"}, "Cryptococcus neoformans [19]": {"tested_on": "Cryptococcus neoformans", "test": "Antifungal activity against flucytosine-resistant Cryptococcus neoformans 533 by checkerboard method in presence of flucytosine", "type": "functional"}, "Cryptococcus neoformans [20]": {"tested_on": "Cryptococcus neoformans", "test": "Antifungal activity against flucytosine-resistant Cryptococcus neoformans 98.0176 at 0.125 ug/ml after 72 hrs by time-kill method", "type": "functional", "method_in_brief": "as §1"}, "Cryptococcus neoformans [21]": {"tested_on": "Cryptococcus neoformans", "test": "Antifungal activity against flucytosine-resistant Cryptococcus neoformans 18476 by checkerboard method in presence of flucytosine", "type": "functional"}, "Cryptococcus neoformans [22]": {"tested_on": "Cryptococcus neoformans", "test": "Antifungal activity against flucytosine-resistant Cryptococcus neoformans 18476 by Etest method in presence of flucytosine", "type": "functional"}, "Cryptococcus neoformans [23]": {"tested_on": "Cryptococcus neoformans", "test": "Antifungal activity against flucytosine-resistant Cryptococcus neoformans 280 at 0.125 ug/ml after 72 hrs by time-kill method", "type": "functional", "method_in_brief": "as §1"}, "Cryptococcus neoformans [24]": {"tested_on": "Cryptococcus neoformans", "test": "Antifungal activity against flucytosine-resistant Cryptococcus neoformans 276 by Etest method in presence of flucytosine", "type": "functional"}, "Cryptococcus neoformans [25]": {"tested_on": "Cryptococcus neoformans", "test": "Antifungal activity against flucytosine-resistant Cryptococcus neoformans 276 by checkerboard method in presence of flucytosine", "type": "functional"}, "Cryptococcus neoformans [26]": {"tested_on": "Cryptococcus neoformans", "test": "Antifungal activity against flucytosine-resistant Cryptococcus neoformans 18476 by checkerboard method", "type": "functional"}, "Cryptococcus neoformans [27]": {"tested_on": "Cryptococcus neoformans", "test": "Antifungal activity against flucytosine-resistant Cryptococcus neoformans 98.1121 by Etest method in presence of flucytosine", "type": "functional"}, "Cryptococcus neoformans [28]": {"tested_on": "Cryptococcus neoformans", "test": "Antifungal activity against flucytosine-resistant Cryptococcus neoformans 285 by checkerboard method", "type": "functional"}, "Cryptococcus neoformans [29]": {"tested_on": "Cryptococcus neoformans", "test": "Antifungal activity against flucytosine-resistant Cryptococcus neoformans 533 at 0.125 ug/ml after 72 hrs by time-kill method", "type": "functional", "method_in_brief": "as §1"}, "Cryptococcus neoformans [30]": {"tested_on": "Cryptococcus neoformans", "test": "Antifungal activity against flucytosine-resistant Cryptococcus neoformans 99.1026 by Etest method in presence of flucytosine", "type": "functional"}}, "data": [{"smiles": "C[C@@H]1[C@H](O)[C@@H](C)/C=C/C=C/C=C/C=C/C=C/C=C/C=C/[C@H](O[C@@H]2O[C@H](C)[C@@H](O)[C@H](N)[C@@H]2O)C[C@@H]2O[C@](O)(C[C@@H](O)C[C@@H](O)[C@H](O)CC[C@@H](O)C[C@@H](O)CC(=O)O[C@H]1C)C[C@H](O)[C@H]2C(=O)O", "note": "[AMPHOTERICIN B]", "values": [{"measurement": "log10CFU/ml", "setting": "Cryptococcus neoformans [1]", "result": 6.7}, {"measurement": "MIC", "setting": "Cryptococcus neoformans [2]", "result": 0.06, "unit": "µg/mL"}, {"measurement": "MIC", "setting": "Cryptococcus neoformans [3]", "result": 1, "unit": "µg/mL"}, {"measurement": "MIC", "setting": "Cryptococcus neoformans [4]", "result": 0.094, "unit": "µg/mL"}, {"measurement": "log10CFU/ml", "setting": "Cryptococcus neoformans [5]", "result": 5.2}, {"measurement": "MIC", "setting": "Cryptococcus neoformans [6]", "result": 0.094, "unit": "µg/mL"}, {"measurement": "MIC", "setting": "Cryptococcus neoformans [7]", "result": 0.095, "unit": "µg/mL"}, {"measurement": "log10CFU/ml", "setting": "Cryptococcus neoformans [8]", "result": 7.3}, {"measurement": "MIC", "setting": "Cryptococcus neoformans [9]", "result": 0.094, "unit": "µg/mL"}, {"measurement": "MIC", "setting": "Cryptococcus neoformans [10]", "result": 0.094, "unit": "µg/mL"}, {"measurement": "MIC", "setting": "Cryptococcus neoformans [11]", "result": 0.06, "unit": "µg/mL"}, {"measurement": "MIC", "setting": "Cryptococcus neoformans [12]", "result": 1, "unit": "µg/mL"}, {"measurement": "MIC", "setting": "Cryptococcus neoformans [13]", "result": 0.094, "unit": "µg/mL"}, {"measurement": "MIC", "setting": "Cryptococcus neoformans [14]", "result": 0.12, "unit": "µg/mL"}, {"measurement": "log10CFU/ml", "setting": "Cryptococcus neoformans [15]", "result": 7.2}, {"measurement": "log10CFU/ml", "setting": "Cryptococcus neoformans [16]", "result": 7.2}, {"measurement": "log10CFU/ml", "setting": "Cryptococcus neoformans [17]", "result": 1.5}, {"measurement": "MIC", "setting": "Cryptococcus neoformans [18]", "result": 0.25, "unit": "µg/mL"}, {"measurement": "MIC", "setting": "Cryptococcus neoformans [19]", "result": 0.12, "unit": "µg/mL"}, {"measurement": "log10CFU/ml", "setting": "Cryptococcus neoformans [20]", "result": 6.5}, {"measurement": "MIC", "setting": "Cryptococcus neoformans [21]", "result": 0.12, "unit": "µg/mL"}, {"measurement": "MIC", "setting": "Cryptococcus neoformans [22]", "result": 0.094, "unit": "µg/mL"}, {"measurement": "log10CFU/ml", "setting": "Cryptococcus neoformans [23]", "result": 5.6}, {"measurement": "MIC", "setting": "Cryptococcus neoformans [24]", "result": 0.094, "unit": "µg/mL"}, {"measurement": "MIC", "setting": "Cryptococcus neoformans [25]", "result": 0.06, "unit": "µg/mL"}, {"measurement": "MIC", "setting": "Cryptococcus neoformans [26]", "result": 0.25, "unit": "µg/mL"}, {"measurement": "MIC", "setting": "Cryptococcus neoformans [27]", "result": 0.094, "unit": "µg/mL"}, {"measurement": "MIC", "setting": "Cryptococcus neoformans [28]", "result": 1, "unit": "µg/mL"}, {"measurement": "log10CFU/ml", "setting": "Cryptococcus neoformans [29]", "result": 7.4}, {"measurement": "MIC", "setting": "Cryptococcus neoformans [30]", "result": 0.094, "unit": "µg/mL"}]}]}
